EphB4 ephrin blk – antagonists of human EphB4-ephrin-B2 interaction; EphB4 LBD / TNYL-RAW-Alexa532 peptide, fluorescence polarization; AID 720; inhibition, % at 7 µM; actives 0.15% (n = 97,000);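 active = inhibition above the screen-wide mean inhibition plus 3 SD, cut at about 15% in these data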;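 note: 0% = DMSO wells and 100% = excess unlabeled TNYL-RAW peptide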
PLK1 inh – inhibitors of human PLK1 kinase; AID 619; inhibition, % at 10 µM; recombinant PLK1 kinase, TR-FRET peptide phosphorylation; P53350; actives 0.53% (n = 97,000);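 active = inhibition of 50% or more in the single-concentration screen; inactive = inhibition below 50%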;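 note: 0% = DMSO max control and 100% = H-89 dihydrochloride min control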
LYP inh 2 – LYP (human) phosphatase inhibition. Q9Y2R2. recombinant LYP catalytic domain, DiFMUP fluorescence. inhibition, % at 2 µM. actives 0.21% (n = 96,000). AID 640;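 active = inhibition at 2 µM at or above a set limit, the screen mean plus 3 SD, cut at about 24% in these data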;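 note: 0% = DMSO with enzyme and 100% = enzyme fully blocked by orthovanadate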
Target sequence (Q9Y2R2 whole entry, looked up, the tested form may be a part): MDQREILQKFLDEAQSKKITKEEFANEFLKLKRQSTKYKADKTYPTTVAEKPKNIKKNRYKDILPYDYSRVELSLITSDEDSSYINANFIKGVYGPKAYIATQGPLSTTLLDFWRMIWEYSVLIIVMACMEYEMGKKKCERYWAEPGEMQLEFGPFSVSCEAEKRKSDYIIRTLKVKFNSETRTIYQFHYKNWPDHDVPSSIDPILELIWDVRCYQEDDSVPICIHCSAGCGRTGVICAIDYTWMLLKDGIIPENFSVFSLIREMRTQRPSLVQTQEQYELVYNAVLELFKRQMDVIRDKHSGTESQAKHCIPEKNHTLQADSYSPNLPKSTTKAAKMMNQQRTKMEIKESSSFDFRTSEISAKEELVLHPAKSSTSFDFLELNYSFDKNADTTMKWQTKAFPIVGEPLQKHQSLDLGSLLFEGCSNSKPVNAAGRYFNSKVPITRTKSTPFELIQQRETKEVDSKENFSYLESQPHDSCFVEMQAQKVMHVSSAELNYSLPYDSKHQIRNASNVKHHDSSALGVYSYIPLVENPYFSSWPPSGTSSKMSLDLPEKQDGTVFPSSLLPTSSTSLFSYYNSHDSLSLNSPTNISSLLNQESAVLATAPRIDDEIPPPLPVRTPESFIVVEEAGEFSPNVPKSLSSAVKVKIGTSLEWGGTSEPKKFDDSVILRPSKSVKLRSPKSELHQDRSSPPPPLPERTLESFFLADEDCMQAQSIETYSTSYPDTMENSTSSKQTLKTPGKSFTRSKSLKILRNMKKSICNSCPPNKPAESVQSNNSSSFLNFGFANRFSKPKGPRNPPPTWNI
PTPN22 act – increases human PTPN22 phosphatase activity; activation, % at 2 µM; recombinant LYP, DiFMUP fluorescence; 0 = plate median, 100 = signal doubled; Q9Y2R2; AID 697; actives 0.11% (n = 96,000);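 active = activation at 2 µM above a set limit, the mean plus 5 SD, cut at about 37% in these data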
Plk1 PBD FP – inhibitors of human Plk1 polo box domain binding; P53350; Plk1 PBD phosphopeptide binding, fluorescence polarization; inhibition, %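 (tested at about 20 µM)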; actives 0.13% (n = 97,000); in the data active = inhibition above about 34%, passing the limit was not always enough
Rev-RRE block – disrupts HIV-1 Rev binding to RRE RNA. Rev peptide-RRE RNA binding, FRET. actives 0.79% (n = 97,000). inhibition, % at 8 µM. AID 704. P05866;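 active = inhibition above the screen-wide mean plus 3 SD, cut at about 35% in these data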;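 note: 0% = median DMSO wells and 100% = median Neomycin B control wells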
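Material: labelled RRE RNA duplex and labelled Rev peptide / Buffer or medium: HEPES pH 7.5 salt buffer with EDTA / Compound dosing: single point, 8 µM final nominal compound concentration / Benchmarks: DMSO low control, neomycin B high control / Timing: 5 min preincubation and 15 min binding, 25 °C / Technique: FRET fluorescence readout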
PLK1 inh conf – confirmation of human PLK1 kinase inhibitors; shares compounds with PLK1 inh; recombinant PLK1 kinase, TR-FRET peptide phosphorylation; inhibition, % at 10 µM; actives 20% (n = 210);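 active = inhibition at or above 50% in each of two repeat confirmation tests; inconclusive = one repeat below 50% inhibition, the other above; inactive = both repeats at or below 50% inhibition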;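 note: 0% = DMSO max control and 100% = H-89 kinase-blocked min control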
Plk1 interf – Plk1 assay compound interference counter-screen hit. inhibition (interference), % at 10 µM. 210 tested, under 10 active. Plk1 TR-FRET assay interference, compound added post-reaction. shares compounds with PLK1 inh;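 active = both duplicate runs show 50% or greater inhibition; inconclusive = only one duplicate run shows over 50% inhibition; inactive = both runs show under 50% inhibition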;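 note: 0% = DMSO max control and 100% = H-89 min control inhibited reaction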
* hit, by the source's call; i = inactive; ? = inconclusive; [ ] = dose if it differs, or a comment. This is a sample that favours compounds with a hit; in the whole collection about 1.8% have one here.

SMILES	EphB4 ephrin blk	PLK1 inh	LYP inh 2	PTPN22 act	Plk1 PBD FP	Rev-RRE block	others
CN1C(=O)/C(=C/c2ccc(N3CCCCCC3)o2)C(=O)NC1=S	-7	-42	4	-3	-86	126*[fluorescence artefact?]
C/C(=C\c1ccc(N(C)C)cc1)[N+](=O)[O-]	-1	-23	-6	9	33	73*
Cc1nn(Cc2ccccc2)c(C)c1C(=O)OCC(=O)Nc1ccccc1SCC#N	5	-6	1	-3	-13	61*
Cc1cc(OC(=O)c2ccco2)c2c3c(c(=O)oc2c1)CCCC3	15*	-3	-1	0	-16	10
CC[N+](C)(CC)CCCOC(=O)C(O)(c1ccccc1)C1CCCCC1 (stereo not drawn)	-8	-14	-3	4	-23	-5
COc1cc(/C=C2\C(=O)NC(=O)N(c3ccccc3)C2=O)cc(OC)c1O	-1	-8	16	-14	34	59*
O=C1NC(=S)N(c2ccc(Cl)cc2)C(=O)/C1=C/N1CCN(C(=O)c2ccco2)CC1	-2	-8	4	1	11	41*
CC(C)CC12CN3CCN(CC(C3)C1O)C2 (stereo not drawn)	-2	-9	0	-1	-6	8
O=c1[nH]c(=O)n(Cc2ccco2)c(O)c1C=NCc1cccs1	0	3	3	-2	-3	5
COc1ccc(P2(=O)Nc3ccccc3N2)cc1	-2	0	-15	14	-15	61*
N#Cc1c(/N=C/c2c(O)n(Cc3ccco3)c(=O)[nH]c2=O)sc2c1CCCC2	4	-7	-32	30	-11	40*
CCCC1COC(Cn2cncn2)(c2ccc(Cl)cc2Cl)O1 (stereo not drawn)	4	-9	62*	-61	13	7
CN1/C(=C\C=C\C2=[N+](C)c3ccc4ccccc4c3C2(C)C)C(C)(C)c2ccccc21	-75	86*	33*	-31	-4	i	PLK1 inh conf=?;Plk1 interf=11
Cc1ccc(N2C(=O)/C(=C/c3ccc(CN(CCC#N)S(C)(=O)=O)o3)C(=O)NC2=S)cc1C	6	-15	6	-1	-61	29
O=P(OCC(F)(F)C(F)F)(N1CCCCC1)N1CCCCC1	-3	0	5	-2	-2	-2
O=C(c1ccco1)c1cn(Cc2ccc(Cl)cc2)c2ccccc12	-2	-2	0	0	7	22
CN1C(=O)C(Cc2ccc3c(c2)OCO3)C(=O)N(C)C1=O	2	-9	8	-10	17	7
O=C(Cn1cnc2sc3c(c2c1=O)CCCC3)NCCCC(=O)N1CCC2(CC1)OCCO2	-10	-1	7	-6	14	8
CN(C)c1ccc2c(c1)N=C(c1ccco1)OP2(=S)N1CCOCC1 (stereo not drawn)	-1	-11	-6	3	15	6
CCN(CC)c1ccc(N=Cc2c(O)n(-c3cc(OC)ccc3OC)c(=O)[nH]c2=O)cc1	-11	-3	13	-15	-53	64*
CC1CCN(S(=O)(=O)c2ccc(NN=C(C#N)C#N)cc2)CC1	0	-21	26*	-24	-1	7
CN1C(=O)/C(=C\c2ccc(N3CCCCC3)o2)C(=O)NC1=S	-4	-55	1	4	-121	128*[fluorescence artefact?]
COc1ccc(-n2c(=O)[nH]c3ccccc3c2=O)cc1	-1	-7	15	-12	32	4
Cc1cc(OCC(=O)O)c2c3c(c(=O)oc2c1)CCCC3	3	-9	-8	8	-11	-2
Fc1cccc(CCNCc2ccccn2)c1	1	-7	-7	9	-25	2
O=C1NC(=O)C(=Cc2cn(CCOc3ccc4c(c3)OCO4)c3ccccc23)C(=O)N1	-4	-8	26*	-26	1	44*
CCN1CCN(C(=O)COc2ccc3c(c2)C(=O)CC2(CCN(C(C)=O)CC2)O3)CC1	-4	-4	-6	4	2	4

Screens: PubChem, several laboratories
